Reference: ChEMBL document CHEMBL3608261, “Metabolically programmed iron chelators” (Bioorg Med Chem, 2015)

Columns and labels:
[1] = test system: Rattus norvegicus; assay: Drug metabolism in Sprague-Dawley rat heart assessed as (S)-4'-(carboxymethoxy)-DADFT level at 300 umol/kg, sc after 1 hr by HPLC analysis; type: ADME, organism-based; settings: in vivo
Method in brief: (§1)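 Single sc injection in male Sprague-Dawley rats (250–350 g) of the monosodium salt at 300 µmol/kg, n=3 per time point, killed by CO2 at 0.5–8 h. Plasma came from citrated cardiac blood; organs were frozen. Homogenates were made 1:3 in 0.5 N HClO4, given a methanol rinse, held 30 min at −20 °C, centrifuged, diluted in pH 3.0 phosphate/CH3CN and filtered. RP-amide HPLC, UV 310 nm; values are means, nmol/g wet weight or µM.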

[2] = test system: Rattus norvegicus; assay: Drug metabolism in Sprague-Dawley rat kidney assessed as (S)-4'-(carboxymethoxy)-DADFT level at 300 umol/kg, sc after 1 hr by HPLC analysis; type: ADME, organism-based; settings: in vivo; method in brief: as §1
[3] = test system: Rattus norvegicus; assay: Drug metabolism in Sprague-Dawley rat kidney assessed as (S)-4'-(3-carboxypropyloxy)-DADFT level at 300 umol/kg, sc after 0.5 to 1 hrs by HPLC analysis; type: ADME, organism-based; settings: in vivo; method in brief: as §1
[4] = test system: Rattus norvegicus; assay: Drug metabolism in Sprague-Dawley rat plasma assessed as parent compound and metabolite level at 300 umol/kg, sc after 8 hrs by HPLC analysis; type: ADME, organism-based; settings: in vivo, read-out: Drug metabolism
Method in brief: (§2)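 Rats (male Sprague-Dawley, 250–350 g) were dosed sc once with the monosodium salt, 300 µmol/kg, three animals per time point up to 8 h. Plasma came from citrated cardiac blood; liver was frozen after CO2 euthanasia. Parent and metabolites were quantified by HPLC with UV at 310 nm against linear calibration curves (detection limit 0.25 µM, linear 1–1000 µM). Data are means.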

[5] = test system: Rattus norvegicus; assay: Drug metabolism in Sprague-Dawley rat kidney assessed as (S)-4'-(carboxymethoxy)-DADFT level at 300 umol/kg, sc after 8 hrs by HPLC analysis; type: ADME, organism-based; settings: in vivo; method in brief: as §1
[6] = test system: Rattus norvegicus; assay: Drug metabolism in Sprague-Dawley rat pancreas assessed as (S)-4'-(5-carboxypentyloxy)-DADFT level at 300 umol/kg, sc after 0.5 to 8 hrs by HPLC analysis; type: ADME, organism-based; settings: in vivo; method in brief: as §1
[7] = test system: Rattus norvegicus; assay: Drug metabolism in Sprague-Dawley rat liver assessed as (S)-4'-(5-carboxypentyloxy)-DADFT level at 300 umol/kg, sc after 0.5 to 1 hrs by HPLC analysis; type: ADME, organism-based; settings: in vivo; method in brief: as §1
[8] = test system: Rattus norvegicus; assay: Iron clearing efficiency in bile duct cannulated Sprague-Dawley rat assessed as clearance of iron in urine at 300 umol/kg, po measured at 3 hrs intervals for up to 48 hrs relative to control; type: functional
[9] = test system: Rattus norvegicus; assay: Drug metabolism in Sprague-Dawley rat liver assessed as parent compound and metabolite level at 300 umol/kg, sc after 8 hrs by HPLC analysis; type: ADME, organism-based; settings: in vivo; method in brief: as §2
[10] = test system: Rattus norvegicus; assay: Iron clearing efficiency in bile duct cannulated Sprague-Dawley rat assessed as clearance of iron in bile at 300 umol/kg, po measured at 3 hrs intervals for up to 48 hrs relative to control; type: functional
Method in brief: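 Non-iron-overloaded male Sprague-Dawley rats (400–450 g) with cannulated bile ducts received 300 µmol/kg po or sc. […] Bile was sampled every 3 h for up to 48 h and urine at 24 h intervals. ICE = (treated minus control iron excretion) / theoretical output (2:1 ligand:Fe) × 100 over 48 h. Mean ± SEM.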

[11] = test system: Rattus norvegicus; assay: Drug metabolism in Sprague-Dawley rat pancreas assessed as (S)-4'-(3-carboxypropyloxy)-DADFT level at 300 umol/kg, sc after 1 hr by HPLC analysis; type: ADME, organism-based; settings: in vivo; method in brief: as §1
[12] = test system: Rattus norvegicus; assay: Toxicity in Sprague-Dawley rat assessed as mortality at 384 umol/kg, po qd for 10 days; type: organism-based; settings: in vivo, 240 h
Method in brief: (§3)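 Male Sprague-Dawley rats (n=5, 375–400 g) with normal iron stores, housed singly in metabolic cages and weighed daily. Drug given po by gavage as monosodium salt once daily for 10 days, dosed in the morning after overnight fast; fed ~3 h post-drug. Euthanized day 11; CBC, serum chemistries and 25 tissues/rat for outside histopathology; age-matched untreated controls.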

[13] = test system: Rattus norvegicus; assay: Drug metabolism in Sprague-Dawley rat plasma assessed as parent compound and metabolite level at 300 umol/kg, sc after 4 hrs by HPLC analysis; type: ADME, organism-based; settings: in vivo; method in brief: as §2
[14] = Performance ratio, ratio of iron clearing efficiency in […] at 75 umol/kg, po to iron clearing efficiency in bile duct cannulated Sprague-Dawley rat at 300 umol/kg, po; type: functional
Method in brief: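 Performance ratio = mean ICE in iron-overloaded Cebus apella (75 µmol/kg) divided by mean ICE in bile duct-cannulated rats (300 µmol/kg), by the same route.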

[15] = test system: Rattus norvegicus; assay: Toxicity in Sprague-Dawley rat assessed as histopathology at 384 umol/kg, po qd for 10 days; type: organism-based; settings: in vivo, 240 h; method in brief: as §3
[16] = test system: Rattus norvegicus; assay: Drug metabolism in Sprague-Dawley rat heart assessed as (S)-4'-(carboxymethoxy)-DADFT level at 300 umol/kg, sc after 0.5 hrs by HPLC analysis; type: ADME, organism-based; settings: in vivo; method in brief: as §1
[17] = test system: Rattus norvegicus; assay: Drug metabolism in Sprague-Dawley rat liver assessed as parent compound and (S)-4'-(3-carboxypropyloxy)-DADFT level at 300 umol/kg, sc after 8 hrs by HPLC analysis; type: ADME, organism-based; settings: in vivo; method in brief: as §1
[18] = test system: Rattus norvegicus; assay: Drug metabolism in Sprague-Dawley rat heart assessed as (S)-4'-(5-carboxypentyloxy)-DADFT level at 300 umol/kg, sc up to 8 hrs by HPLC analysis; type: ADME, organism-based; settings: in vivo; method in brief: as §1
[19] = test system: Rattus norvegicus; assay: Drug metabolism in Sprague-Dawley rat pancreas assessed as (S)-4'-(3-carboxypropyloxy)-DADFT level at 300 umol/kg, sc after 0.5 hrs by HPLC analysis; type: ADME, organism-based; settings: in vivo; method in brief: as §1
[20] = test system: Rattus norvegicus; assay: Drug metabolism in Sprague-Dawley rat pancreas assessed as (S)-4'-(5-carboxypentyloxy)-DADFT level at 300 umol/kg, sc after 4 to 8 hrs by HPLC analysis; type: ADME, organism-based; settings: in vivo; method in brief: as §1
[21] = test system: Rattus norvegicus; assay: Drug metabolism in Sprague-Dawley rat heart assessed as parent compound level at 300 umol/kg, sc after 0.5 hrs by HPLC analysis; type: ADME, organism-based; settings: in vivo; method in brief: as §1
[22] = test system: Sapajus apella; assay: Iron clearing efficiency in bile duct cannulated Cebus apella assessed as clearance of iron in bile at 75 umol/kg, po measured at 3 hrs intervals for up to 48 hrs relative to control; type: functional
[23] = test system: Rattus norvegicus; assay: Drug metabolism in Sprague-Dawley rat pancreas assessed as (S)-4'-(carboxymethoxy)-DADFT level at 300 umol/kg, sc after 4 to 8 hrs by HPLC analysis; type: ADME, organism-based; settings: in vivo; method in brief: as §1
[24] = test system: Rattus norvegicus; assay: Drug metabolism in Sprague-Dawley rat kidney assessed as (S)-4'-(carboxymethoxy)-DADFT level at 300 umol/kg, sc after 0.5 hrs by HPLC analysis; type: ADME, organism-based; settings: in vivo; method in brief: as §1
[25] = test system: Rattus norvegicus; assay: Drug metabolism in Sprague-Dawley rat pancreas assessed as parent compound level at 300 umol/kg, sc after 0.5 hrs by HPLC analysis; type: ADME, organism-based; settings: in vivo; method in brief: as §1
[26] = test system: Rattus norvegicus; assay: Toxicity in Sprague-Dawley rat assessed as BUN level in blood at 384 umol/kg, po qd for 10 days; type: organism-based; settings: in vivo, 240 h
Method in brief: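 Male Sprague-Dawley rats (n=5, 375–400 g) with normal iron stores were housed in metabolic cages. Drug was given po as the monosodium salt, once daily for 10 days at 384 µmol/kg/day. Rats were fasted overnight, dosed in the morning, and fed about 3 h post-drug. They were euthanized on day 11, and blood was taken for serum chemistry including BUN. Age-matched untreated rats served as controls.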

[27] = test system: Rattus norvegicus; assay: Drug metabolism in Sprague-Dawley rat pancreas assessed as (S)-4'-(3-carboxypropyloxy)-DADFT level at 300 umol/kg, sc after 4 to 8 hrs by HPLC analysis; type: ADME, organism-based; settings: in vivo; method in brief: as §1
[28] = test system: Rattus norvegicus; assay: Drug metabolism in Sprague-Dawley rat heart assessed as (S)-4'-(carboxymethoxy)-DADFT level at 300 umol/kg, sc after 2 to 8 hrs by HPLC analysis; type: ADME, organism-based; settings: in vivo; method in brief: as §1
[29] = test system: Rattus norvegicus; assay: Drug metabolism in Sprague-Dawley rat heart assessed as (S)-4'-(3-carboxypropyloxy)-DADFT level at 300 umol/kg, sc after 0.5 to 1 hrs by HPLC analysis; type: ADME, organism-based; settings: in vivo; method in brief: as §1
[30] = test system: Rattus norvegicus; assay: Drug metabolism in Sprague-Dawley rat kidney assessed as (S)-4'-(3-carboxypropyloxy)-DADFT level at 300 umol/kg, sc after 8 hrs by HPLC analysis; type: ADME, organism-based; settings: in vivo; method in brief: as §1
[31] = test system: Rattus norvegicus; assay: Drug metabolism in Sprague-Dawley rat kidney assessed as (S)-4'-(carboxymethoxy)-DADFT level at 300 umol/kg, sc after 2 hrs by HPLC analysis; type: ADME, organism-based; settings: in vivo; method in brief: as §1
[32] = test system: Rattus norvegicus; assay: Drug metabolism in Sprague-Dawley rat kidney assessed as (S)-4'-(5-carboxypentyloxy)-DADFT level at 300 umol/kg, sc after 0.5 to 1 hrs by HPLC analysis; type: ADME, organism-based; settings: in vivo; method in brief: as §1
[33] = test system: Rattus norvegicus; assay: Drug metabolism in Sprague-Dawley rat plasma assessed as (S)-4'-(carboxymethoxy)-DADFT level at 300 umol/kg, sc after 8 hrs by HPLC analysis; type: ADME, organism-based; settings: in vivo; method in brief: as §1

C[C@]1(C(=O)O)CSC(c2ccc(OCCCCCCO)cc2O)=N1
Drug metabolism [1]: 23 nmol/g
Drug metabolism [2]: 201 nmol/g
Drug metabolism [3]: 300 nmol/g
concentration [4]: 23 µM
Drug metabolism [5]: 5 nmol/g
Drug metabolism [6]: metabolite_notdetected
Drug metabolism [7]: metabolite_detected
Activity [8]: 4%
Drug metabolism [9]: metabolite_detected
Activity [10]: 96%
Drug metabolism [11]: 23 nmol/g
Activity [12]: Non-toxic
Drug metabolism [13]: Not Active
Ratio [14]: 2.2
Activity [15]: Non-toxic
Drug metabolism [16]: 17 nmol/g
Drug metabolism [17]: metabolite_notdetected
Drug metabolism [18]: metabolite_notdetected
Drug metabolism [19]: 19 nmol/g
Drug metabolism [20]: metabolite_notdetected
Drug metabolism [21]: 26 nmol/g
Activity [22]: 90%
Drug metabolism [23]: metabolite_notdetected
Drug metabolism [24]: 156 nmol/g
Drug metabolism [25]: < 5 nmol/g
Activity [26]: 20 mg/dL
Drug metabolism [27]: metabolite_notdetected
Drug metabolism [28]: metabolite_notdetected
Drug metabolism [29]: 46 nmol/g
Drug metabolism [30]: metabolite_notdetected
Drug metabolism [31]: 161 nmol/g
Drug metabolism [32]: metabolite_detected
Drug metabolism [33]: metabolite_detected
